From PubChem
Not all results are given here.
Apaf1 activ: activates human Apaf-1 apoptosome; O14727; Apaf-1 apoptosome caspase-3 activation, DEVD-Rh110 fluorescence; active compounds read low; activity change, negative = activation, % at 20 µM; hit rate 0.31% among 330,000;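 active = activity change at or below -40% at 20 µM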
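system = biochemical Apaf-1 apoptosome reconstitution | buffer or medium = 20 mM HEPES pH 7.5 with CHAPS, BSA | also added = dATP and cytochrome c as apoptosome triggers, (Z-DEVD)2-Rh110 substrate | incubation = 30 min compound preincubation and 50 min reaction, both room temperature | measured by = fluorescence, 540 nm emission, 480 nm excitation | read-out basis = Caspase-3 cleavage activity downstream of Apaf-1 activation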
Rh110 act interf: Rh110 signal interference in Apaf-1 activator counter-screen; fluorescence interference (activity change), % at 20 µM, hits read low; 980 tested, under 10 active; shares compounds with Apaf1 activ; AID 504616; Rh110 fluorescence interference, quenched caspase reaction, Ex480/Em540;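 active = mean activity change at or below -40% when tested at 20 µM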
Apaf-1 act conf2: confirmation of human Apaf-1 activators | shares compounds with Apaf1 activ | reconstituted apoptosome caspase-3 activity, DEVD-Rh110 fluorescence; active compounds read low | activity change, negative = activation, % at 20 µM | hit rate 5% among 980;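 active = mean activity change at or below -40%, meaning activation of 40% or more, at 20 µM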
Apaf1 act interf: Apaf-1 activator counter-screen fluorescence artifact; shares compounds with Apaf1 activ; fluorescence interference counterscreen, Apaf-1 activator assay; EC50, µM; 55 tested, under 10 active; call rule not given here
An asterisk follows results filed as active; x = not tested or not shown.

SMILES	Apaf1 activ	Rh110 act interf	Apaf-1 act conf2	others
CC(Cc1c[nH]c2ccccc12)C(=O)O (stereo not drawn)	-350.9*	8.0	-119.6*	Apaf1 act interf=>100
COc1cccc(-c2sc3ccccc3c2-c2ccc(OCCN3CCCC3)cc2)c1	71.0	x	x
CC(C)(CS(=O)(=O)[O-])NC(=O)CC[N+](C)(C)CCO	-597.6*	7.6	-128.0*	Apaf1 act interf=>100
COC1=C(Nc2ccccc2)C(=O)c2ccccc2C1=O	60.8	x	x
Cc1[nH]n(-c2ccccc2)c(=O)c1C(c1cccc([N+](=O)[O-])c1)c1c(C)[nH]n(-c2ccccc2)c1=O	64.1	x	x
COc1ccc2c(c1)OC[C@H]1[C@H]2N2C(=O)c3cc(OC)c(OC)cc3NC(=O)[C@@]2(C)[C@H]1c1ccccc1	-142.5*	5.9	12.1
CC(=O)Nc1c(S(=O)(=O)c2ccccc2)c2nc3ccccc3nc2n1Cc1ccccc1	60.5	x	x
Clc1cccc(Cl)c1CNC1CCCC1	-48.3*	-2.2	2.1
COc1ccc2cc1Oc1ccc(cc1)C[C@H]1c3c(cc(OC)c4c3Oc3c(ccc5c3[C@H](C2)N(C)CC5)O4)CCN1C	59.5	x	x
Cc1ccsc1C(=O)OCC(=O)Nc1c(C)n(C)n(-c2ccccc2)c1=O	-77.2*	3.5	9.2
Cc1cnc(NC(=O)C2=C(O)c3ccccc3S(=O)(=O)N2C)s1	-2.0	x	x
COc1cc2c(cc1OC)CN(Cc1cc(=O)oc3cc(C)c(Cl)cc13)CC2	-42.9*	14.1	23.6
O=C(CCc1ccccc1)Nc1ccc(NC(=O)c2ccco2)cc1	-192.7*	-10.4	14.5
CCOC(=O)c1cc(C(=O)c2cccs2)n2ccc(C(C)=O)cc12	42.3	x	x
CC1=NN(c2ccc(S(=O)(=O)O)cc2C)C(=O)C1	50.5	x	x
CCn1nc(C(=O)Nc2ccccc2C)c(Cl)c1Cl	-137.0*	-2.2	7.8
COc1ccc(-n2nc3c(N4CCC(C(=O)NCc5ccccc5C)CC4)nnc(C)c3c2C)cc1	59.0	x	x
CCN1/C(=C/c2ccc3ccccc3[n+]2CC)C=Cc2ccccc21	40.7	x	x
CC1=NN(c2ccc(C(=O)O)cc2)C(=O)/C1=C/c1ccc(-c2ccccc2F)o1	57.7	x	x
COc1ccc(C)cc1NC(=O)COC(=O)C1COc2ccccc2O1 (stereo not drawn)	-52.9*	-1.2	10.4
O=C(Nc1ccccn1)c1ccc2ccccc2c1O	45.2	x	x
CCCOc1cc2c(C#N)c(N3CCCC3)nc(N)c2c(N)n1	97.6	x	x
Cc1cc(C)n(CC(C)C(=O)O)n1 (stereo not drawn)	-165.2*	0.1	-103.9*	Apaf1 act interf=>100
C#CCOCCOCCOCCNc1nc(N2CCOCC2)nc(N2CCN(C(=O)CCCCCCCCCCNC(=O)[C@H](CO)n3cc(CCCCCN)nn3)CC2)n1	43.5	x	x
FC(F)(F)c1cc(CCN2CCNC[C@H]2Cc2cccc3ccccc23)cc(C(F)(F)F)c1	72.4	x	x
SMILES	Apaf1 activ	Rh110 act interf	Apaf-1 act conf2	others
CCN(CC)CCNC(=O)c1ccc2c(c1NCCO)C(=O)c1ccccc1C2=O	54.1	x	x
Cc1ccc(C(=O)NC2CCN(C(=O)Nc3ccccc3)CC2)cc1	-49.7*	5.2	6.5
Cc1ccc(S(=O)(=O)/N=C2\C=C(Nc3cccc(C(=O)O)c3)C(=O)c3ccccc32)cc1	93.6	x	x
O[C@@H](c1cc(C(F)(F)F)nc2c(C(F)(F)F)cccc12)[C@H]1CCCCN1	51.9	x	x
Cc1[nH]n(-c2ccccc2)c(=O)c1/C=N/NC(=O)c1cccc(F)c1	62.2	x	x
Nc1c(C(=O)NCC2CCCO2)c2nc3ccccc3nc2n1-c1ccccc1 (stereo not drawn)	59.8	x	x
CCNC(=S)Nc1cccc(NC(=O)c2ccccc2O)c1	-206.5*	-3.3	14.8
CC(/C=C\c1cccnc1)=C/C(=O)O	-84.3*	-1.5	-46.2*	Apaf1 act interf=>100
COc1ccc2sc(-c3ccccc3OC)c(-c3ccc(OCCN(C)C)cc3)c2c1	65.0	x	x
O=C1C(Nc2ccccc2)=C(N2CCCCC2)C(=O)c2ccccc21	93.1	x	x
O=C(CSc1nc2ccccc2s1)N/N=C/c1ccco1	-62.1*	0.1	7.5
CC(C)C[C@@H]1CN=C(N)N1C[C@@H]1CCCN1C[C@H](C)N1C[C@@H](Cc2ccccc2)N(CCc2ccc(Cl)c(Cl)c2)C1=N	63.0	x	x
COc1ccc(S(=O)(=O)Nc2ccc(S(=O)(=O)N3CCOCC3)cc2)cc1	-63.9*	-5.6	8.2
CCO/C=C1\SC(=S)N(c2ccc(Cl)cc2)C1=O	-109.3*	3.9	22.6
COc1ccc(-n2c(N)c(C(=O)NCC3CCCO3)c3nc4ccccc4nc32)c(OC)c1 (stereo not drawn)	65.8	x	x
COc1cc([N+](=O)[O-])ccc1NC(=O)NNC(=O)c1sccc1C	-60.3*	8.3	11.7
Cc1cccc(OCC(O)Cn2c(=N)n(Cc3ccccc3)c3ccccc32)c1 (stereo not drawn)	57.8	x	x
C1CCC(C(CC2CCCCN2)C2CCCCC2)CC1 (stereo not drawn)	59.9	x	x
COc1cccc(CN(C)C(=O)c2cc(S(=O)(=O)N3CCCCCC3)ccc2OC)c1	50.6	x	x
Fc1ccccc1Nc1nc(-c2ccncc2)nc2ccccc12	-321.1*	1.8	7.7
CN(CC(=O)Nc1cccc(F)c1)C(=O)c1sc2ccccc2c1Cl	57.1	x	x
O=c1[nH]c(Nc2ccc(F)cc2)cc2ccccc12	95.1	x	x
COC(=O)c1ccc(-c2ccc(C(c3c(C)[nH][nH]c3=O)c3c(C)[nH][nH]c3=O)o2)cc1	44.0	x	x
NC[C@@H]1O[C@H](C23CC4CC(CC(C4)C2)C3)Cc2c1ccc(O)c2O	42.4	x	x
O=C(Nc1nc2ccsc2c(=O)s1)c1ccco1	-135.9*	0.4	-55.9*	Apaf1 act interf=>100
SMILES	Apaf1 activ	Rh110 act interf	Apaf-1 act conf2	others
O=C1C=C(N2CCCCC2)c2ccccc2C1=O	97.6	x	x
CCSc1ccc2c(c1)N(CCCN1CCN(C)CC1)c1ccccc1S2	56.8	x	x
CSc1ccccc1NC(=O)COc1ccc2c(c1)OCO2	45.3	x	x
CN(C)CCC(c1ccc(Br)cc1)c1ccccn1 (stereo not drawn)	1.0	x	x
O=C1Cc2ccccc2C(=O)N1OCc1ccc(Cl)cc1	95.3	x	x
COc1ccc(-c2cc(C)no2)cc1S(=O)(=O)NCCc1ccco1	-382.3*	5.3	-0.9
CCCCCCSc1ccc([C@@H]2[C@H]3C(=O)N(CC)C(=O)[C@H]3[C@]3(C(=O)OC)CCCN23)cc1	-224.6*	5.4	13.3
O=C(C1CCCCC1)N(Cc1ccccc1)c1ccccn1	-153.8*	-5.3	1.6
COC(=O)C1=C(C)N(Cc2ccccc2)C(=NCCc2c[nH]c3ccccc23)N[C@H]1c1cccc(C(F)(F)F)c1	78.0	x	x
O=c1ccc2cc3c([nH]c4ccc(Br)cc43)oc-2c1O	85.3	x	x
Nc1cc2nc3ccccc3oc-2cc1=O	47.8	x	x
CC1=NN(c2ccc(Br)cc2)C(=O)/C1=C/c1ccc(-c2ccccc2C(=O)O)o1	77.6	x	x
Cc1ccc(S(=O)(=O)/N=C2\C=C(Nc3cccc(C(=O)O)c3)C(=O)c3ccccc32)c(C)c1	90.2	x	x	Apaf1 act interf=>100
COc1ccc(C(CNC(=O)c2cc3c(s2)CCC(C)C3)N2CCCC2)cc1 (stereo not drawn)	60.6	x	x
Cc1ccc(C)c(S(=O)(=O)/N=C2\C=C(NS(=O)(=O)c3ccccc3)C(=O)c3ccccc32)c1	78.4	x	x	Apaf1 act interf=>100
COc1cc(/C=C2/C(=O)N(c3ccc(Br)cc3)N=C2C)cc(OC)c1OC	93.5	x	x
